Experimental data published in PMC6263152 (Journal of medicinal chemistry, 2018).

Assays:
PC3 (PSMA−) cells = experiment: FACS flow cytometry nonspecific binding control, PC3 cells
Outline: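 PSMA− PC3 cells (luciferase/GFP-expressing) were incubated with 0.1–100 nM test compound for 1 h at 37 °C. Cell-bound fluorescence was read by flow cytometry in the Cy3 channel (488 nm, 22 mW excitation; 620/30 emission filter). Curves were fitted with a two-parameter exponential function. Flow experiments were run in duplicate.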

[1] = test system: PC3-PIP (PSMA+) vs PC3 (PSMA−) cell containing myocutaneous tissue; experiment: Ex vivo γ-scintillated biodistribution in mice bearing PC3 and PC3-PIP cells; parameters: species or system C57BL/6 mice; settings: 2 h after iv injection, γ-scintillation of excised tissue
Outline: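 Male C57BL/6 mice, 5–6 weeks old, 20–25 g (n = 6), were given 3 × 10^6 (18 mg) PC3 cells s.c. in the left flank and PC3-PIP cells in the right flank. After 15 min, radiotracer (100 μL, 80 μCi, 25 μM; 2.5 nmol) went i.v. via the tail vein. Mice were killed by cervical dislocation at 2 h. Organs and flank myocutaneous tissue were weighed and γ-counted as %ID per gram, mean ± SEM.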

Defluoridation stability = assay type: in vitro ADME
[2] = Optical properties in 1× PBS; assay type: physicochemical; settings: pH 7.5
[3] = test system: PC3-PIP (PSMA+) and PC3 (PSMA−) cell containing tissue; experiment: PET/CT imaging in mice bearing PC3 and PC3-PIP cells; assay type: in vivo, C57BL/6 mice
Outline: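 Male C57BL/6 mice received s.c. 3 × 10^6 (18 mg) PC3 cells in the left flank and PC3-PIP cells in the right flank (n = 6); mice without cells served as controls (n = 5). 15 min later, [18F]-labelled test compound (80 μCi, 2.5 nmol, 100 μL) was given i.v. by tail vein. A 10 min CT then a 15 min PET scan were acquired at 2 and 6 h, shown as maximum intensity projections.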

Activity in PC3-PIP (PSMA+) vs PC3 (PSMA−) containing myocutaneous tissue [1]: 175 fold | Defluoridation (Defluoridation stability; 7 days room temperature incubation with fetal bovine serum): Less than 1% | Chemical decomposition (defluoridation) (Defluoridation stability; physiological conditions): not observed | Extinction coefficient ([2]; 1 mM PBS): 159 000 M^−1 cm^−1 | Quantum yield φ [2]: 0.06 | Liberation of [18F]-fluoride ion (defluoridation) in vivo [3]: not observed
SMILES: CC1(C)C(/C=C/C=C2\N(CCCCCC(=O)NCCCC[C@H](NC(=O)N[C@H](CCC(=O)O)C(=O)O)C(=O)O)c3ccc(S(=O)(=O)O)cc3C2(C)C)=[N+](CCCCCC(=O)NCCCCn2cc(C[N+](C)(C)C[B-](F)(F)F)nn2)c2ccc(S(=O)(=O)O)cc21 [[^19F]-4, ((((1-(4-(6-(2-((E)-3-((Z)-1-(6-(((S)-5-Carboxy-5-(3-((R)-1,3-dicarboxypropyl)ureido)pentyl)amino)-6-oxohexyl)-3,3-dimethyl-5-sulfoindolin-2-ylidene)prop-1-en-1-yl)-3,3-dimethyl-5-sulfo-3H-indol-1-ium-1-yl)hexanamido)butyl)-1H-1,2,3-triazol-4-yl)methyl)dimethylammonio)methyl) Trifluoroborate]
Nonspecific binding to PC3 (PC3 (PSMA−) cells): not observed
